# Source: PubChem BioAssay (several laboratories)
# Sampled rows, rich in hits. Any-hit rate of the full collection: about 2.6%.
# Platelet DG rel: inhibitors of platelet dense granule secretion, primary screen, cell-based, MLPCN, human platelets. human platelet-rich plasma, SFLLRN dense granule ATP release, luminescence. inhibition, %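 (compounds screened at 7.5 µM in platelet-rich plasma)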. 300,000 compounds, 0.22% hits. AID 1663, 2009;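 active = mean replicate score, as percent of positive control, at or above 50; inconclusive = mean below 50 but at least one replicate at or above 50; inactive = mean and every replicate below 50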
# TAAR1 agonist: human TAAR1 agonists, primary screen, Fluo-8 calcium fluorescence, CHO RD-HGA16 cells | vehicle wells 0%, saturating PEA agonist 100% | activation, % at 3 µM | Trace amine-associated receptor 1 (Homo sapiens), Q96RJ0 | 360,000 compounds, 0.99% hits;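 active = activation above the mean activation of all test compounds in the run plus 3 SD, cut at about 38% in these data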
#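 System: CHO-derived RD-HGA16 cells with stable Gα16 and human TAAR1. Times: 17-24 h plating, Fluo-8 75 min 37 °C, 30 min RT. Measured by: calcium-sensitive Fluo-8 signal, excitation 470-495, emission 515-575 nm. Read-out basis: % activation relative to PEA EC100 response. Control set: DMSO and PEA EC100. Repeats: no replicates (n 1).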
# TAAR1 antagonist: human TAAR1 antagonists, primary screen, Fluo-8 calcium fluorescence, CHO RD-HGA16 cells | inhibition, % at 3 µM | AID 624466, 2012 | 360,000 compounds, 1.5% hits | Trace amine-associated receptor 1 (Homo sapiens), Q96RJ0 | antagonist;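 active = inhibition above a per-plate cutoff, the mean inhibition of test compounds on that plate plus 3 SD, cut at about 49% in these data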;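 note: 0% = DMSO plus EC80 beta-PEA response and 100% = DMSO alone without agonist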
#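 System: RD-HGA16 CHO cells with stable hTAAR1 and Gα16 | Probe or stimulus: EC80 β-phenethylamine stimulus | Dosing: 3 µM, single point | Times: Dye loading 75 min at 37 °C, then 30 min room temperature | Measured by: Fluo-8 calcium-sensitive fluorescence | Read-out basis: % inhibition of agonist calcium response | Replicates: n of 1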
# Rce1 inhib: yeast Rce1p protease inhibitors, primary screen, biochemical, fluorescence, cell-free homogeneous; yeast membranes, quenched prenylated peptide cleavage fluorescence; calls only; 290,000 compounds, 0.27% hits;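 active = fall in fluorescence gain of 50% or more versus controls, with final raw signal at or below 3038400; inconclusive = same 50% fall but final raw signal above 3038400; inactive = fall in fluorescence gain under 50%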;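 note: plate controls were neutral control wells for no effect and wells lacking membranes for full effect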
# Target sequence (Q03530 whole entry, looked up): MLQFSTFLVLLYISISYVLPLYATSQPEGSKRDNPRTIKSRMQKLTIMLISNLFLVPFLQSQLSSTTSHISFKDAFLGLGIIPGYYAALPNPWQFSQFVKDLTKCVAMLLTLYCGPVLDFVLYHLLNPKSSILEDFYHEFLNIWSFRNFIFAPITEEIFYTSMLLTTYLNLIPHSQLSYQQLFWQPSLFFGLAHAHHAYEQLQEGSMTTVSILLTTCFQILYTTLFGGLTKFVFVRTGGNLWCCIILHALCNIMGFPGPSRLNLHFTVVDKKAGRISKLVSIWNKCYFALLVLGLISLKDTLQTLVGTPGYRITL
# VLA-4 inh: inhibition in human VLA-4 binding assay, primary screen, VLA-4 allosteric modulator project, MLPCN library, flow cytometry, VLA-4 expressing cells | inhibition, % (about 7 µM as worked out from the volumes in the protocol) | Integrin alpha-4 (Homo sapiens), P13612 | ligand binding flow cytometry | 330,000 compounds, 0.2% hits; in the data active = inhibition above about 50%
# TAAR1 nonsel count: nonselective antagonists in TAAR1 counter-screen cells, counter-screen for hTAAR1 antagonist project, cell-based, fluorescence, calcium. counterscreen cell line, antagonist mode. shares compounds with TAAR1 antagonist. 2,400 compounds, 77% hits. inhibition, % at 3 µM. AID 651780, 2012; in the data active = inhibition above about 22%;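 note: CHO-Ga16 host cells stimulated with ATP at an EC80 level; 0% = agonist EC80 plus vehicle and 100% = vehicle without agonist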
# TAAR1 ant conf: human TAAR1 antagonists, retest of hits, confirmation, cell-based, fluorescence; shares compounds with TAAR1 antagonist; TAAR1-expressing cells, fluorescence antagonist read-out; inhibition, % at 3 µM; 2,400 compounds, 40% hits; in the data active = inhibition above about 49%;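 note: CHO-Ga16 host cells challenged with agonist PEA near its EC80; 0% = agonist at EC80 plus vehicle and 100% = vehicle with no agonist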
# Ga16 ag counter: calcium activation in Ga16-expressing cells, counter-screen for TAAR1 antagonist project, cell-based, fluorescence; agonist counterscreen; 2,400 compounds, 18% hits; shares compounds with TAAR1 antagonist; activation, % at 3 µM; AID 651953, 2012; in the data active = activation above about 12%;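 note: 0% = vehicle wells and 100% = saturating stimulus response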
# TAAR1 ag counter: TAAR1 activation by candidate antagonists – cell-based, fluorescence, counter-screen for TAAR1 antagonist project. shares compounds with TAAR1 antagonist. hTAAR1 cell line, agonist mode. activation, % at 3 µM. 2,400 compounds, 2% hits; in the data active = activation above about 37%;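 note: CHO cells stably expressing TAAR1 with calcium dye readout; 0% = DMSO vehicle and 100% = full agonist response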
# The depositor's hits bear a star; i = inactive; ? = inconclusive; / = no result shown.
SMILES,Platelet DG rel,TAAR1 agonist,TAAR1 antagonist,Rce1 inhib,VLA-4 inh,TAAR1 nonsel count,TAAR1 ant conf,Ga16 ag counter,TAAR1 ag counter
CCOc1ccc(S(=O)(=O)Nc2ccc(C(=O)N3CCCC3)cc2)cc1,25.8,9.2,-20.4,i,-6.7,/,/,/,/
CCCS(=O)(=O)NC(=O)C1(C)CCCN(C(=O)COCc2ccccc2)C1 (stereo not drawn),/,1.9,-9.9,/,/,/,/,/,/
COc1ccc(-c2cccc3[nH]c4c(c23)CCN2C(=O)[C@H]3[C@H](C)ON(C)[C@H]3C[C@@H]42)cc1,/,8.6,49.7*,/,/,21.8*,32.7,8.0,7.7
CC1(C)C(=O)Nc2ccccc2N1C(=O)COC(=O)c1ccc(Cl)c(S(=O)(=O)NCc2ccccc2)c1,/,19.8,63.2*,i,3.5,34.8*,60.3*,7.3,16.6
CC(C)(C)NC(=O)C(c1ccc(C#N)cc1)n1c(=O)c(-c2cc3ccccc3[nH]2)nc2ccccc21 (stereo not drawn),/,1.0,-18.9,/,/,/,/,/,/
COc1ccc(CCNC(=O)C2C3CCC(C3)C2C(=O)O)cc1OC (stereo not drawn),2.7,22.1,-15.9,i,2.5,/,/,/,/
O=C(CSc1nnc2c(n1)[nH]c1ccccc12)Nc1cccc(S(=O)(=O)N2CCOCC2)c1,-13.0,12.3,70.4*,i,-10.4,42.6*,52.1*,9.4,10.4
O=C(Nc1ccc([N+](=O)[O-])cc1NC(=O)c1ccccc1)c1ccccc1,/,6.4,57.2*,/,/,32.1*,43.5,7.1,6.6
O=C(c1ccc2c(=O)n(CCc3ccccc3)c(=O)[nH]c2c1)N1CCN(c2ccc(F)cc2)CC1,9.1,9.2,58.1*,i,-13.7,29.1*,44.9,6.3,10.1
Cc1cccc(OCC(=O)Nc2cccc(-c3nnc(-c4ccccc4)o3)c2)c1C,0.9,7.5,68.7*,i,-4.3,32.1*,60.5*,7.1,3.0
C[C@H]1CNC(=O)c2c(C(=O)Nc3ccc(CNC(=O)OC(C)(C)C)cc3)ncn21,/,14.0,54.8*,/,/,34.2*,45.7,8.6,4.7
CCCN(CC(=O)Nc1ccccc1C)C(=O)c1ccc(S(=O)(=O)N2CCCCCC2)cc1,1.2,0.0,-23.1,i,12.3,/,/,/,/
COC(=O)c1ccc(/C=C2\Oc3ccccc3NC2=O)cc1,-9.7,3.9,-24.5,i,-1.7,/,/,/,/
Cc1ccc2c(CN3CCN(c4ccccc4)CC3)cc(=O)oc2c1,/,0.5,4.3,/,/,/,/,/,/
Cc1onc(-c2c(F)cccc2Cl)c1C(=O)Nc1cccc(S(=O)(=O)N2CCOCC2)c1,/,14.1,50.4*,/,-3.2,26.2*,38.5,7.6,10.8
CC(=O)c1ccc(-c2cccc(-c3nc4ccccn4c3NC3CCCCC3)c2)cc1,0.1,11.9,58.7*,i,-14.2,23.3*,46.3,3.6,5.6
CC(=O)Nc1ccc(C(=O)Nc2cccc(S(=O)(=O)N(C)c3ccccc3)c2)cc1,/,18.2,52.1*,/,17.1,32.7*,44.5,8.8,5.3
Cc1cc(=O)c2c(N(C)C)cccc2[nH]1,/,3.3,-19.7,/,/,/,/,/,/
CCOc1ccc(C(=O)Nc2ccccc2N2CCN(C(=O)c3ccccc3)CC2)cc1[N+](=O)[O-],23.9,8.4,66.9*,i,-5.4,24.9*,45.3,8.5,7.5
CCCCN1C[C@H](c2ccccc2)[C@@H](CC(=O)NC)C1=O,/,1.0,-10.6,/,/,/,/,/,/
